Source: PubChem (several laboratories)
NTR1 ag = agonists of human neurotensin receptor NTR1. P30989. NTR1-U2OS beta-arrestin-GFP spot imaging, agonist mode. activation, % at 20 µM. 0.17% of 330,000 active;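 active = activation at or above 40% of the spot to cytoplasm intensity ratio, with at least 20 cells analyzed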;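 note: 0% = DMSO without peptide and 100% = 100 nM NTR1 peptide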
CXCR6 block = inhibitors of human CXCR6 receptor; O00574; CHO-K1 PathHunter CXCR6 beta-arrestin, luminescence; inhibition, % at 20 µM; 0.36% of 360,000 active; AID 602244; in the data active = inhibition above about 34%, passing the limit was not always enough;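 note: antagonist mode with CXCL16 agonist at 10 nM final; 0% = 10 nM CXCL16 with DMSO and 100% = unstimulated wells without agonist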
CCR6 antagonist = antagonists of human CCR6 receptor. CHO-K1 CCR6 PathHunter beta-arrestin, luminescence, CCL20-stimulated. inhibition, % at 20 µM. 0.49% of 340,000 active. AID 493098;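 active = compounds whose inhibition of the agonist-driven luminescence signal at 20 µM reaches about 50%, limit read from the data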;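 note: cells stimulated with CCL20 at 14 nM final; plate controls were DMSO with CCL20 for no effect and DMSO without agonist for full effect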
m5-HT2A agonist = activates the mouse 5-HT2A serotonin receptor; P35363; CHO-K1 mHTR2A beta-arrestin complementation, luminescence; percent of 30 µM serotonin response; activation, % at 7.6 µM; 0.66% of 360,000 active; AID 624169;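 active = activation above a run cutoff, the mean activation of all tested compounds plus 3 SD, cut at about 14% in these data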;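 note: 0% = plate median of compound wells and 100% = 30 µM serotonin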
APJ antag = APJ receptor antagonism; P35414; CHO-K1 APJ beta-arrestin complementation, luminescence; inhibition, % at 20 µM; 0.32% of 330,000 active; AID 2521;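 active = inhibition above about 40% at 20 µM, limit read from the data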;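 note: cells challenged with 10 nM apelin-13 agonist together with compound; plate controls were apelin-13 plus DMSO wells for no effect and DMSO wells lacking apelin-13 for full effect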
APJ ag = activates the human apelin receptor APJ; P35414; CHO-K1 APJ PathHunter beta-arrestin, luminescence; 0% DMSO wells, 100% apelin; activation, % at 20 µM; 0.11% of 330,000 active; AID 2520;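 active = activation more than six SD over the plate average, tested at 20 µM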;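 note: 0% = DMSO alone and 100% = apelin-13 at 10 nM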
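Assay system – PathHunter CHO-K1 APJ (AGTRL-1) beta-arrestin reporter cells · Compound – one dose, 20 µM compound, 1% DMSO · Timing – compound 90 min 25 °C, reagent 1 h · Measured by – luminescence from split beta-galactosidase complementation, Galacton Star/Emerald II substrate · Measure – beta-arrestin recruitment to APJ as agonist activity, luminescent signal · Benchmarks – DMSO vs Apelin-13 10 nM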
OPRM1 ag = OPRM1 agonism in mouse HTR2A counterscreen; shares compounds with m5-HT2A agonist; activation, % at 9.3 µM; 5.3% of 2,300 active; U2OS OPRM1 beta-arrestin PathHunter, luminescence; DMSO 0%, DAMGO 9.3 µM 100%;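 active = mean activation above the mean of DMSO-only wells plus 3 SD, cut at about 0.5% in these data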
Target sequence (P35372 whole entry, looked up): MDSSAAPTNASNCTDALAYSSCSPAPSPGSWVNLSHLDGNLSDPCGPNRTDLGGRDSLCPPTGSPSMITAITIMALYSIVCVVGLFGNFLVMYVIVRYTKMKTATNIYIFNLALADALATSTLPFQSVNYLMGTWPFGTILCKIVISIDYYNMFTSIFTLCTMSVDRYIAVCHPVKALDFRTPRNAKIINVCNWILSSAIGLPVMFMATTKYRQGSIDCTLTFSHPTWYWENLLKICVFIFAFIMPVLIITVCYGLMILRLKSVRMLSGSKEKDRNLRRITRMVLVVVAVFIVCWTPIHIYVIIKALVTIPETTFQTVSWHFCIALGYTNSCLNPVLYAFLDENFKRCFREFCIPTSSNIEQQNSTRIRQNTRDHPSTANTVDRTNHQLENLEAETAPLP
HTR2A ag conf = confirmation of mouse HTR2A serotonin receptor agonists. shares compounds with m5-HT2A agonist. CHO-K1 PathHunter beta-arrestin recruitment, luminescence; DMSO 0%, 30 µM serotonin 100%. activation, % at 7.6 µM. 19% of 2,300 active. AID 624381;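 active = mean activation across triplicates above the hit threshold derived in the original primary screen, cut at about 15% in these data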
Numbers without * were called inactive; . = no result given. In the library only some 1.5% were active in any assay of this set; here they are far more common.

SMILES	NTR1 ag	CXCR6 block	CCR6 antagonist	m5-HT2A agonist	APJ antag	APJ ag	OPRM1 ag	HTR2A ag conf
CCOc1ccc(NC(=O)N2CCN(c3nc4ccccc4s3)CC2)cc1	1	-2	0	30*	5	-1	0	0
COc1ccc(C(=O)COC(=O)c2ccc3c(c2)OCCO3)c(OC)c1	2	-8	15	2	20	-5	.	.
N/C(Cc1ccc([N+](=O)[O-])cc1)=N\OC(=O)c1cccc(Br)c1	2	-24	2	-2	-40	4	.	.
COc1ccc(OC)c(S(=O)(=O)N(C)CC(=O)Nc2ccccc2OC)c1	0	9	15	16*	-6	-4	-1	-5
N#Cc1ccc(OCC(=O)N2CCCC2=O)cc1	-1	-17	4	15*	0	-1	0.7*	2
COc1ccc(NC(=O)CNC(=O)Cc2cccc3ccccc23)c(OC)c1	0	4	7	-4	9	-1	.	.
O=C(Cn1cnc2ccccc2c1=O)N1CCN(Cc2ccc3c(c2)OCO3)CC1	-1	5	-3	15*	-8	-2	-1	47*
O=C(Nc1ccccc1)c1ccc(-c2ccc(Br)cc2)o1	9	3	1	2	-3	-4	.	.
CC(C)(C)c1ccc(C(=O)N2CCN(c3nc4ccccc4o3)CC2)cc1	2	-6	9	17*	6	-2	0	-1
COC(=O)c1ccc2c(=O)n(CCCCCC(=O)O)c(=O)[nH]c2c1	0	-3	2	-2	-10	-1	.	.
CCCc1nnc(NC(=O)CCC(=O)Nc2ccc(Br)cc2)s1	0	2	15	2	10	-3	.	.
O=C(NCc1ccc2c(c1)OCO2)C1CCC(CNc2c(N3CCCC3)c(=O)c2=O)CC1 (centres undefined)	-2	2	11	14*	-5	-1	0	-2
c1ccc2c(c1)nc(Nc1ccc(N3CCCCC3)cc1)c1nncn12	17	-3	0	2	-14	-1	.	.
CN([C@@H](Cc1ccc(OS(=O)(=O)c2cccc3cnccc23)cc1)C(=O)N1CCN(c2ccccc2)CC1)S(=O)(=O)c1cccc2cnccc12	3	3	-2	15*	5	4	-1	12
Cc1cccc2c1N(C)C(=O)C2=O	2	-2	-15	-5	3	0	.	.
CCOC(=O)CC1(NC(=O)c2cc(COc3cccc(OC)c3)on2)CCCCC1	2	-3	1	15*	0	2	-1	-5
CN(CC(=O)Nc1ccc(Cl)cc1)C(=O)c1sccc1-c1ccccc1	0	0	4	0	-11	-4	.	.
CN(C1CCCCC1)S(=O)(=O)c1cccc(C#N)c1	-2	-4	17	5	-3	0	.	.
COc1ccc(NC(=O)CSc2nc3ccccc3c(=O)n2CCCN2CCCCC2)c(OC)c1	-2	7	25	42*	8	0	0	18*
Cc1ncc(CN2CCCC(C(=O)Nc3ccc(-n4ccnc4C)cc3)C2)cn1 (centres undefined)	-1	2	0	3	17	-1	.	.
O=C(NC(=S)N1CCN(c2ccc(Cl)cc2[N+](=O)[O-])CC1)c1ccco1	6	21	17	-4	14	-6	.	.
O=C(NCC(c1ccco1)N1CCCCC1)c1ccc(COc2ccc(Cl)cc2)cc1 (centres undefined)	.	0	7	-13	.	.	.	.
COc1ccc(CNC(=O)CN(C(=O)CCC(=O)Nc2ccccn2)c2ccc(C)cc2)cc1	0	1	-3	30*	15	-5	-1	-5
COCCn1c(=O)[nH]c2cc(C(=O)N3CCN(c4cccc(C)c4C)CC3)ccc2c1=O	0	0	-21	15*	-24	1	0	1
CN1CCc2cccc3c2[C@@H]1Cc1ccc(O)c(O)c1-3	0	4	7	38*	18	15	0	97*
SMILES	NTR1 ag	CXCR6 block	CCR6 antagonist	m5-HT2A agonist	APJ antag	APJ ag	OPRM1 ag	HTR2A ag conf
COc1ccc2nc(NC(=O)c3ccoc3C)sc2c1	0	-1	8	23*	-5	-2	-1	-5
CC(C)CC(=O)c1c[nH]c(C(=O)NCc2ccc(F)cc2)c1	1	-1	4	-4	8	2	.	.
COc1cc(C)nc(Oc2ccc(=O)n(C)n2)n1	.	-18	6	15*	.	.	0	-1
COc1cc(C(c2nnnn2C(C)(C)C)N2CCN(c3nc4ccccc4s3)CC2)ccc1O (centres undefined)	0	4	1	29*	-5	0	-1	9
CCCCCC(=O)N1C[C@H](n2cc(-c3ccc(F)cc3)nn2)[C@@H](O)C[C@@H]1c1ccc(C)cc1	.	2	.	23*	.	.	0	0
O=C1NC[C@H](CCCCN2C[C@H](Cc3ccc(O)cc3)N(CCC3CCCCC3)C(=O)C2=O)N(CCc2ccc(O)cc2)C1=O	.	9	.	4	.	.	.	.
CSc1nc(C)cc(Oc2ccc(=O)n(C)n2)n1	1	1	1	-1	14	-1	.	.
COc1ccc(NC(=O)CN(c2ccc(C(C)C)cc2)S(=O)(=O)c2c(C)noc2C)cc1OC	1	0	-2	15*	5	2	0	0
Cn1c(Cc2cccs2)nnc1SCC(=O)Nc1ccc(F)cc1F	0	-2	-13	15*	7	-8	0	-4
COc1cc(/C=N/NC(=O)CC(=O)NC2CCCCC2)ccc1O	3	1	2	16*	-5	-1	0.9*	5
Nn1c(SCC(=O)NC2CCCCCC2)nnc1-c1ccco1	.	3	.	-2	.	.	.	.
NC1=C(Cl)C(=O)c2ccccc2C1=O	.	-13	-3	17*	.	.	0	-3
O=C(COc1ccc(Cl)cc1)NCCS(=O)(=O)N1CCN(c2ccccc2F)CC1	0	0	12	16*	11	-3	0	2
Cc1ccccc1C(=O)N1CCN(c2ncnc3c2cnn3-c2ccccc2)CC1	-2	-1	-6	3	14	11	.	.
